From PubChem
KCNQ1 pot – potentiators or activators of KCNQ1 channel, primary screen, cell-based, thallium flux, high-throughput | B-score at 10 µM | CHO-K1 KCNQ1, thallium flux FluxOR fluorescence; stronger effect = higher value | Potassium voltage-gated channel subfamily KQT member 1 (Homo sapiens), P51787 | actives 0.35% (n = 310,000);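 active means fluorescence ratio B-score, a plate-corrected score, at least three library SD, with initial intensity B-score within 5 SD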
Target sequence (P51787 whole entry, looked up): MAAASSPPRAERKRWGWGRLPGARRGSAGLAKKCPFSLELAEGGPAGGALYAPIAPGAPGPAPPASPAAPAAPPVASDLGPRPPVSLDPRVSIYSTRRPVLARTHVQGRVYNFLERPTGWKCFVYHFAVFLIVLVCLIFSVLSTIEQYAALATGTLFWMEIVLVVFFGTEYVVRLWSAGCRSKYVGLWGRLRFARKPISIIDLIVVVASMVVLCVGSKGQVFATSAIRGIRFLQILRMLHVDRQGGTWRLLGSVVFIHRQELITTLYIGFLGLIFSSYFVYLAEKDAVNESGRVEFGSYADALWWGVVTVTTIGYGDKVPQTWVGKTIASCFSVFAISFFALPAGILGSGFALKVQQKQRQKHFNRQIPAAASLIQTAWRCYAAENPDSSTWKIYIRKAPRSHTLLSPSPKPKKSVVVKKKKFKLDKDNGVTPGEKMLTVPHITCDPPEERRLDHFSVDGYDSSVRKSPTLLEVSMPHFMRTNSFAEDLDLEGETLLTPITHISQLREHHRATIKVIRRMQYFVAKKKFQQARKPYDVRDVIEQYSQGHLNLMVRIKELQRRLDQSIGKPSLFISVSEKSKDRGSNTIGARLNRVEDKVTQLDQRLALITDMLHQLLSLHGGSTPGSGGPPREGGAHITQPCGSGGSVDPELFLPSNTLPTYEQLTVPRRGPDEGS
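Doses: Single concentration per compound, DMSO matched to controls | Test system: KCNQ1-transfected CHO-K1 cells | Timing: 90 min dye loading and 20 min compound exposure, both at room temperature | Measured by: Kinetic FluxOR thallium fluorescence, 10-s 1-Hz baseline, 110-s post-stimulus read | Medium: Assay buffer with matched DMSO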
KCNK9 block – KCNK9 potassium channel inhibitors, primary screen, HEK293 cells, thallium flux. Potassium channel subfamily K member 9 (Homo sapiens), Q9NPC2. FluxOR thallium flux fluorescence; stronger effect = lower value. B-score at 10 µM. actives 1.2% (n = 310,000). AID 488922, 2010;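 active means ratio B-score over 3 SD below the library mean, with starting fluorescence within 5 SD of its mean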;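 further: negative B-score means less thallium flux so channel inhibition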
KCNK3 block – human KCNK3 channel inhibitors, primary screen, CHO cells, FluxOR thallium flux, B-score. FluxOR fluorescence; stronger effect = lower value. actives 0.84% (n = 340,000). AID 602410, 2012. Potassium channel subfamily K member 3 (Homo sapiens), O14649. B-score at 10 µM;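 active means B-score under library mean minus 4 SD, starting fluorescence ratio at most library mean plus 5 SD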;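 further: more negative B-score means stronger inhibition of thallium flux through KCNK3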
KCNQ1 inh – inhibitors of human KCNQ1 channel, primary screen, cell-based, thallium flux, high-throughput; Potassium voltage-gated channel subfamily KQT member 1 (Homo sapiens), P51787; CHO-K1 KCNQ1, FluxOR thallium flux fluorescence; stronger effect = higher value; B-score at 10 µM; actives 1.3% (n = 310,000);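 active means compounds whose thallium flux B-score, printed positive for inhibition, exceeds three library SD while starting fluorescence stays within three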;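 further: channel opened by potassium depolarization with thallium stimulus after 20 min compound exposure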
Kir21 inh – inhibitors of mouse Kir2.1 inward-rectifier potassium channel; Inward rectifier potassium channel 2 (Mus musculus), P35561; HEK293-Kir2.1, FluxOR thallium flux fluorescence; stronger effect = lower value; B-score at 10 µM; actives 0.85% (n = 310,000);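 active means fluorescence ratio B-score at or below minus 3 SD of library scores, with starting-brightness B-score within 2 SD, cut at about -4.2 in these data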;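 further: channel flux triggered by added potassium and thallium sulfate stimulus; B-score of peak minus minimum fluorescence over baseline after thallium stimulus; more negative B-score means stronger Kir2.1 block with less thallium influx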
hERG rescue – hERG rescue from dofetilide block, primary screen, cell-based, CHO-hERG, FluxOR thallium flux, dofetilide IC70 | Voltage-gated inwardly rectifying potassium channel KCNH2 (Homo sapiens), Q12809 | dofetilide IC70 present | activation (rescue from dofetilide block), less the hit threshold, % at 10 µM | actives 0.51% (n = 310,000);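 active means activation above the mean of controls blocked by dofetilide plus 5 SD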;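 further: thallium influx through hERG after potassium depolarization seen as dye fluorescence rise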
KCNK9 inh conf – KCNK9 potassium channel inhibitors, confirmation, HEK293 cells, thallium flux, duplicate; shares compounds with KCNK9 block; FluxOR thallium flux fluorescence; inhibition, % at 10 µM; actives 43% (n = 4,900);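 active means thallium signal inhibited by more than 5 SD of the compound-free buffer control wells, on both duplicate plates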;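 further: 0% = assay buffer control wells without compound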
Kir21 sel – mouse Kir2.1 channel inhibition, confirmation, selectivity assay for KCNK9 modulator project, cell-based, HEK293, thallium flux | shares compounds with KCNK9 block | Kir2.1 cells, FluxOR thallium flux fluorescence | AID 492993, 2010 | inhibition, % at 10 µM | actives 4% (n = 4,900);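 active means thallium signal drop more than 5 SD beyond the mean of the no-compound control wells, seen in both duplicate plates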;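 further: signal is fluorescence rise after thallium addition divided by baseline fluorescence; plate controls were assay buffer only for no effect and full block by chlorpromazine control for full effect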
HEK293 Tl ctr – thallium flux in non-induced HEK293 cells, confirmation, counter-screen for KCNK9 inhibitor project, cell-based, second counter screen, non-induced KCNK9-HEK293. FluxOR thallium flux. shares compounds with KCNK9 block. inhibition, % at 10 µM. AID 492997, 2010. actives 40% (n = 4,900);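 active means thallium signal drop beyond 5 SD of the untreated control mean, on both duplicate plates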;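 further: plate controls were buffer only IC0 wells for no effect and SID17386958 at its maximal inhibitory level for full effect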
* marks the source's active call; other numbers are inactive results; i = inactive; x = no result shown. Shown are actives, neighbours in structure and some others; about 3.8% of the full set was active somewhere.

SMILES	KCNQ1 pot	KCNK9 block	KCNK3 block	KCNQ1 inh	Kir21 inh	hERG rescue	KCNK9 inh conf	Kir21 sel	HEK293 Tl ctr
COCCn1nnnc1C(c1cccs1)N1CCN(c2cccc(C(F)(F)F)c2)CC1 (configuration not stated)	i	-14*	i	i	0.33	-6	59%*	i	40%*
CCNc1nc(NC(C)C)nc(N(C#N)CC(=O)OC)n1	i	i	i	i	-1.4	-8	x	x	x
CCn1c(/C=C/c2ccccc2)nc2ccccc21	i	i	i	i	-0.95	-13	x	x	x
COC(=O)C1OCOC2C(C(=O)OC)OCOC12 (configuration not stated)	x	x	i	x	x	x	x	x	x
Nc1ccccc1SSc1ccccc1N	i	i	i	i	0.16	-7	x	x	x
COc1ccccc1CNC(=O)CN1C(=O)NC2(CCC(C)CC2)C1=O (configuration not stated)	x	x	i	x	x	x	x	x	x
N#C/C(=C/c1ccc(N2CCCCCC2)o1)c1ccc(Cl)cc1	i	-10*	i	7*	-3.8	-31	60%*	i	78%*
COc1ccc(F)cc1C(=O)C1CCCN(Cc2c[nH]c3ccccc23)C1 (configuration not stated)	i	i	i	i	-3	-9	x	x	x
CCOC(=O)CSc1nc(N)c(C#N)c(-c2cccs2)c1C#N	i	i	i	i	1.4	-2	x	x	x
CC(C)OC(=O)CC(=O)CSc1nc2c(c(-c3cccs3)c1C#N)CCC2	i	i	i	i	1.1	-6	x	x	x
Cc1cccc([N+](=O)[O-])c1NC(=O)CN(Cc1ccccc1)Cc1ccccc1	i	-8.8*	i	i	-0.17	-6	30%*	i	37%*
Cc1ccc(N=Cc2cc(Br)cc(Cl)c2O)cc1	i	i	i	i	1.7	-5	x	x	x
CN(C(=O)c1ccc(NC(=O)C2CCCN(C(=O)OC(C)(C)C)C2)cc1)C1CCC1 (configuration not stated)	x	x	i	x	x	x	x	x	x
CCOc1cccc(-c2c(C(=O)N/N=C/c3cccs3)nnn2-c2nonc2N)c1	i	i	i	i	-1	-10	x	x	x
CCOc1ccccc1CNC(=O)CCc1cn(CC)c2ccccc12	i	i	i	i	-5.9*	-6	i	i	i
O=C(c1cccs1)c1no[n+]([O-])c1C(=O)c1cccs1	i	-11*	i	9*	-11	-33	44%*	36%*	52%*
Cc1nn(Cc2ccc(F)cc2)c2sc(C(=O)Nc3ccccc3N3CCOCC3)cc12	i	i	i	i	-1.6	-6	x	x	x
Cc1nn(C)cc1[C@@H]1C[C@H]2CN(Cc3cccc(Cl)c3)C(=O)[C@]23CCCN13	i	i	i	i	0.81	-8	x	x	x
Cc1nc(Nc2ccc(Cl)cc2Cl)sc1C(=O)Nc1ccccc1	i	i	i	i	-0.52	-6	i	i	i
Cc1ccc(NC2CCCN(C(=O)C3CCCC3)C2)cc1C (configuration not stated)	i	i	i	i	-2.4	-6	i	i	i
CN(CC(=O)NCCCc1ccccc1)Cc1ccc(Br)cc1	i	i	i	i	-2.9	-11	x	x	x
CCOC(=O)C(CC)n1cnc2c(nnn2-c2ccccc2)c1=O (configuration not stated)	i	i	i	i	1.4	-8	x	x	x
CN(C)CCNC(C(=O)Nc1cc(Cl)cc(Cl)c1)c1ccccc1 (configuration not stated)	i	i	i	i	-1.1	-3	x	x	x
CN(Cc1ccccc1)C(=O)COc1ccc(Br)cc1Cl	i	-12*	i	i	0.01	-13	37%*	i	30%*
C=CCN(CC=C)CCOc1cc(C)ccc1[N+](=O)[O-]	i	i	i	i	0.51	-8	i	i	i
SMILES	KCNQ1 pot	KCNK9 block	KCNK3 block	KCNQ1 inh	Kir21 inh	hERG rescue	KCNK9 inh conf	Kir21 sel	HEK293 Tl ctr
Cc1cc(C(=O)N2CCCC(N3CCN(c4cccc(C(F)(F)F)c4)CC3)C2)c(C)o1 (configuration not stated)	i	i	i	i	0.28	-16	i	i	i
Cc1nc(SCCc2nc3ccccc3[nH]2)c2oc3ccccc3c2n1	x	x	i	x	x	x	x	x	x
CCCNC(=O)c1onc(CSc2ccc(Cl)cc2)c1C(=O)NC(C)C	i	i	i	i	1.8	-13	i	i	i
Cc1cccc(Nc2nc(N)nc(-c3oc4ccccc4c3C)n2)c1	i	-8.9*	i	i	3.2	0	35%*	i	i
COc1ccc(Cl)cc1NC(=O)CN(C)C(=O)Cc1ccc(-c2ccccc2)cc1	x	x	i	x	x	x	x	x	x
O=C(CCC1CCCCC1)NCCN1C2=NC[C@H](Cc3ccccc3)N2C[C@H]1Cc1ccc(O)cc1	i	i	i	i	-3.4	-12	x	x	x
Cc1ccc(CN(C(=O)C(F)(F)F)C(C(=O)NC2CCCCC2)c2ccco2)cc1 (configuration not stated)	i	i	i	i	-0.23	-5	x	x	x
O=C(Nc1nc2c(F)cc(F)cc2s1)C1CC1	i	i	i	i	0.93	0	x	x	x
O=C(CSc1nc2ccccc2c2c1CCCC2)N1CCOCC1	i	i	i	i	-0.99	-13	i	i	i
